Test results reported in the RNAGym collection of RNA variant scans (doi:10.1126/science.aae0568).
Variants at the floor of the assay were thinned out.

B1: tRNA (parent)
chain: GUUCCGUUGGCGUAAUGGUAACGCGUCUCCCUCCUAAGGAGAAGACUGCGGGUUCGAGUCCCGUACGGAACG

Variants of: B1
Test: yeast fitness relative to wild type (ratio to wild type); higher = fitter; tRNA-Arg(CCU), competitive growth, 37 C, YPD
How it was run: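 Amplicons of the tRNA-Arg(CCU) gene were sequenced, 100-nucleotide paired-end, from the start population and from each end population of a pooled yeast competition. The competition, in six parallel replicates, lasted 24 hours in YPD at 37°C. Fitness relative to wild type was calculated from changes in genotype frequencies. Genotypes had to have ≥ 100 starting reads, and estimates < 0.5 were set to 0.5.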

First: A14U C29U
Second: A14U C29G
The yeast fitness of the first is lower: 0.64 for the first, 0.692 for the second.

First: A14U A20U G67A
Second: A14U C22A U28A C30U U53A U54C
The yeast fitness of the first is higher: 0.544 for the first, ≤ 0.5 for the second.

A14U C22G A42C C66U and A14U A40C A57C C61U cannot be ordered by yeast fitness: ≤ 0.5 for the first, ≤ 0.5 for the second.

A14U A15G G18A and A14U A15G C33U A42C cannot be ordered by yeast fitness: ≤ 0.5 for the first, ≤ 0.5 for the second.

A14U C27G A36G G52C C61A and A14G U16A C33A C49U C55U cannot be ordered by yeast fitness: ≤ 0.5 for the first, ≤ 0.5 for the second.

A14G G25C C29A G52A and A14U C27G A37U cannot be ordered by yeast fitness: ≤ 0.5 for the first, ≤ 0.5 for the second.

First: A14G U19A C34U C66U
Second: A14G G51A A57C
The yeast fitness of the first is lower: 0.538 for the first, 0.742 for the second.

Going from A14G U26A to A14U C27U C66G, the yeast fitness falls from 0.989 to ≤ 0.5.

First: A14G U16A C24G G51A
Second: A14G U19A A20G A40U C61G
The yeast fitness of the first is lower: 0.511 for the first, 0.515 for the second.

A14G G23A A36G C66U and A14G G25A C30A A70C cannot be ordered by yeast fitness: ≤ 0.5 for the first, ≤ 0.5 for the second.

Compared with A14G U28A, A14G U19C G38C G44C C46A is lower in yeast fitness: 0.705 for the first, 0.704 for the second.

Compared with A14G U19G G48C, A14G U16A C33A U59C is lower in yeast fitness: 0.736 for the first, ≤ 0.5 for the second.

Compared with A14U A21U C29G C46U, A14U A21G G39C A45G U53C is higher in yeast fitness: ≤ 0.5 for the first, 0.521 for the second.

First: A14G G38A A40C G50A U54A
Second: A14U C24G G41A G44A U53A A57G C66U
The yeast fitness of the first is lower: 0.523 for the first, 0.529 for the second.

A14G U35C A57G and A14G U28C U32C C33U G56A cannot be ordered by yeast fitness: ≤ 0.5 for the first, ≤ 0.5 for the second.

A14U A43U U59A and A14U A42G A43G C66G cannot be ordered by yeast fitness: ≤ 0.5 for the first, ≤ 0.5 for the second.

A14U A15G C31A C34G C61U and A14G G23C C29G G63C C66G cannot be ordered by yeast fitness: ≤ 0.5 for the first, ≤ 0.5 for the second.

A14U C27G G52A C60U and A14G U35G A37U cannot be ordered by yeast fitness: ≤ 0.5 for the first, ≤ 0.5 for the second.

A14G G41A G44C C49U and A14G G41A A69C cannot be ordered by yeast fitness: ≤ 0.5 for the first, ≤ 0.5 for the second.

A14U A43G G63C and A14U C29U A37U C46U U59G cannot be ordered by yeast fitness: ≤ 0.5 for the first, ≤ 0.5 for the second.

First: A14U A21G
Second: A14U A36U C62G
The yeast fitness of the first is higher: 0.584 for the first, ≤ 0.5 for the second.

Compared with A14G U32G C60U C62U, A14U A45G U53C is lower in yeast fitness: 0.539 for the first, ≤ 0.5 for the second.

A14U A37U and A14U A36G U53A cannot be ordered by yeast fitness: ≤ 0.5 for the first, ≤ 0.5 for the second.

First: A14U A21G A45C U59C
Second: A14G G25A C30A A57U
The yeast fitness of the first is lower: ≤ 0.5 for the first, 0.607 for the second.

A14U C22G A42U and A14U A20C C27U U35C G48A C62A cannot be ordered by yeast fitness: ≤ 0.5 for the first, ≤ 0.5 for the second.

A14G U19A C55U and A14U A37U A65G cannot be ordered by yeast fitness: ≤ 0.5 for the first, ≤ 0.5 for the second.

Compared with A14U A45C A69U, A14U A21G A43U G58C is lower in yeast fitness: 0.592 for the first, ≤ 0.5 for the second.

A14U A15C C33A G39C and A14U C29G A57G U59G C62G C66U cannot be ordered by yeast fitness: ≤ 0.5 for the first, ≤ 0.5 for the second.

First: A14U A37U C61A A65U
Second: A14G G39A A43U
The yeast fitness of the first is lower: ≤ 0.5 for the first, 0.643 for the second.

Going from A14U A43U A45G U53C to A14G G38C, the yeast fitness rises from ≤ 0.5 to 0.787.

First: A14U A69U
Second: A14U A45C C46U C49G G63A A70U
The yeast fitness of the first is higher: 0.702 for the first, 0.661 for the second.

Going from A14U A15G A21C G56A C62U A65U to A14G G23A C49A, the yeast fitness falls from 0.554 to ≤ 0.5.

A14G G39A G51C and A14U A20G C30G A42C cannot be ordered by yeast fitness: ≤ 0.5 for the first, ≤ 0.5 for the second.

A14U A20U C49U and A14G U19G C27G C34A A42U cannot be ordered by yeast fitness: ≤ 0.5 for the first, ≤ 0.5 for the second.

A14G U32G U35G A36C C61G A70G and A14G U19A C27G G44A C46G C55G C66A cannot be ordered by yeast fitness: ≤ 0.5 for the first, ≤ 0.5 for the second.

Compared with A14G G48C G67C, A14U C22G A70U is higher in yeast fitness: ≤ 0.5 for the first, 0.576 for the second.

A14U C24G G41A G44A U53A G63A C66U and A14U A69U A70C cannot be ordered by yeast fitness: ≤ 0.5 for the first, ≤ 0.5 for the second.

Compared with A14U A21C U54G, A14U C29G U53C U54G is higher in yeast fitness: ≤ 0.5 for the first, 0.571 for the second.

Compared with A14G U54C, A14G G39A G44C C61A G63C is lower in yeast fitness: 0.633 for the first, ≤ 0.5 for the second.

First: A14G G51A
Second: A14U C24U U64C
The yeast fitness of the first is higher: 0.657 for the first, ≤ 0.5 for the second.

A14U A20C C22G C31G U47A and A14G U54A A69U cannot be ordered by yeast fitness: ≤ 0.5 for the first, ≤ 0.5 for the second.

Compared with A14G U19C A21U, A14U C22U A45U is lower in yeast fitness: 0.503 for the first, ≤ 0.5 for the second.

Compared with A14G G38A C60U G67C, A14U A57C C60G C61A is higher in yeast fitness: ≤ 0.5 for the first, 0.601 for the second.

A14G G39C G51A and A14G G23A C60A cannot be ordered by yeast fitness: ≤ 0.5 for the first, ≤ 0.5 for the second.

Compared with A14G U16A, A14U A42C is lower in yeast fitness: 0.886 for the first, 0.639 for the second.

A14G G25A A36U G50A C62G and A14U C27U C55G G68A cannot be ordered by yeast fitness: ≤ 0.5 for the first, ≤ 0.5 for the second.

Compared with A14G G52C, A14U A21G G39C A45G G63C is lower in yeast fitness: 0.577 for the first, ≤ 0.5 for the second.

A14G U16G C24G U26C G50C A65U and A14U C22U C30U C46U G52C cannot be ordered by yeast fitness: ≤ 0.5 for the first, ≤ 0.5 for the second.

Compared with A14U A20C C31G A69U, A14U A65G C66G is higher in yeast fitness: ≤ 0.5 for the first, 0.788 for the second.

Compared with A14G U47C A69C, A14G U28A A45C U53A is lower in yeast fitness: 0.706 for the first, ≤ 0.5 for the second.

First: A14G U47A G56A
Second: A14U C24G
The yeast fitness of the first is higher: 0.724 for the first, 0.657 for the second.

Compared with A14U A43G U59G C62G G63A, A14U A21C A36C C49A G68C is lower in yeast fitness: 0.558 for the first, ≤ 0.5 for the second.

First: A14U A21U C22U
Second: A14U A15C
The yeast fitness of the first is lower: 0.527 for the first, 0.681 for the second.

First: A14U A15G
Second: A14G U28G G41C G48A U64C
The yeast fitness of the first is higher: 0.725 for the first, ≤ 0.5 for the second.

First: A14U C22A A43G
Second: A14G G63A
The yeast fitness of the first is lower: ≤ 0.5 for the first, 0.756 for the second.

First: A14U A15G C24U C31U C61U
Second: A14U A15U C34G A42C
The yeast fitness of the first is lower: ≤ 0.5 for the first, 0.537 for the second.

Going from A14G G58C A70U to A14G G52C C66G, the yeast fitness falls from 0.892 to 0.619.

Going from A14U A43U to A14G G44C G58A A65G, the yeast fitness falls from 0.721 to 0.553.

A14U C24G A36G C66U and A14U C24G U26G cannot be ordered by yeast fitness: ≤ 0.5 for the first, ≤ 0.5 for the second.

A14G U53C G67C and A14U A42C G52A G56C cannot be ordered by yeast fitness: ≤ 0.5 for the first, ≤ 0.5 for the second.

A14U A21G G25A C34G A57U A69U and A14U A36U A45G cannot be ordered by yeast fitness: ≤ 0.5 for the first, ≤ 0.5 for the second.

First: A14U A20C G23A C46A U64C
Second: A14G G68A
The yeast fitness of the first is lower: ≤ 0.5 for the first, 0.653 for the second.

A14U A45U G68C and A14U A37U A40C A42G cannot be ordered by yeast fitness: ≤ 0.5 for the first, ≤ 0.5 for the second.

First: A14G U59A
Second: A14G U19C G67A
The yeast fitness of the first is higher: 0.894 for the first, 0.76 for the second.

Compared with A14G G56C, A14U A20C U59A C66A is lower in yeast fitness: 0.611 for the first, ≤ 0.5 for the second.

Going from A14G G48A C66U to A14G U19C, the yeast fitness rises from 0.645 to 0.919.

First: A14G G23A A70C
Second: A14U A40C C62A C66U
The yeast fitness of the first is lower: ≤ 0.5 for the first, 0.603 for the second.

Compared with A14G G25C C31A, A14G U35A A42U C46G G56A A70C is higher in yeast fitness: ≤ 0.5 for the first, 0.569 for the second.

A14G G41C C55A and A14G U28C G67U A69C cannot be ordered by yeast fitness: ≤ 0.5 for the first, ≤ 0.5 for the second.

Going from A14G U26C G48A to A14U A37U A45U, the yeast fitness falls from 0.661 to ≤ 0.5.

First: A14G G23C C55U C61U A65U
Second: A14U A15C A40G G56C G67C
The yeast fitness of the first is higher: 0.558 for the first, ≤ 0.5 for the second.

A14G G41A U47A C62A and A14G G23A U54G cannot be ordered by yeast fitness: ≤ 0.5 for the first, ≤ 0.5 for the second.

First: A14U C27U A69G
Second: A14U A43U C55G
The yeast fitness of the first is lower: ≤ 0.5 for the first, 0.511 for the second.

Going from A14G G67U to A14U A20C U59C, the yeast fitness falls from 0.776 to ≤ 0.5.

Compared with A14G U16A U47C, A14G G51A U54C is lower in yeast fitness: 0.812 for the first, ≤ 0.5 for the second.

A14U A21C G41A G67C and A14U C27A C33U U47C C49U G51A cannot be ordered by yeast fitness: ≤ 0.5 for the first, ≤ 0.5 for the second.

Compared with A14U A70G, A14G U32G is lower in yeast fitness: 0.734 for the first, 0.597 for the second.

First: A14U A45G
Second: A14U A20G C24A C31U A37U G48A A69C
The yeast fitness of the first is higher: 0.67 for the first, ≤ 0.5 for the second.

First: A14U C27G
Second: A14G U53G G56A C61U
The yeast fitness of the first is lower: 0.611 for the first, 0.656 for the second.

Going from A14G G23A U47C to A14G G41C, the yeast fitness rises from ≤ 0.5 to 0.917.

A14G U26G G39A and A14U A45U G58C cannot be ordered by yeast fitness: ≤ 0.5 for the first, ≤ 0.5 for the second.

First: A14G G25A G44C
Second: A14G U16G C24G U26C U47G G50C C66A
The yeast fitness of the first is higher: 0.782 for the first, ≤ 0.5 for the second.

First: A14G U26A C27G C62A
Second: A14G U54C A70G
The yeast fitness of the first is higher: 0.571 for the first, 0.535 for the second.

In the case of A14U A57U C60A, the yeast fitness is reported as ≤ 0.5.
